Laboratory results taken from ChEMBL document CHEMBL2384938, “Discovery of a New Class of Potent MMP Inhibitors by Structure-Based Optimization of the Arylsulfonamide Scaffold” (ACS Med Chem Lett, 2013).

Key:
[1] = target: Macrophage metalloelastase (Homo sapiens, UniProt P39900); assay: Inhibition of MMP12 (unknown origin)-mediated Mca-Pro-Leu-Gly-Leu-Dpa-Ala-Arg-NH2 by fluorimetric assay
Collagenase 3 = Collagenase 3 (Homo sapiens, UniProt P45452); assay: Inhibition of MMP13 (unknown origin)-mediated Mca-Pro-Leu-Gly-Leu-Dpa-Ala-Arg-NH2 by fluorimetric assay
Summary of the method: (§1)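 Activity read fluorimetrically; values reported as inhibition constants (Ki). The same assay format was used for each of MMP-1, -7, -8 and -13.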

Neutrophil collagenase = Neutrophil collagenase (Homo sapiens, UniProt P22894); assay: Inhibition of MMP8 (unknown origin)-mediated Mca-Pro-Leu-Gly-Leu-Dpa-Ala-Arg-NH2 by fluorimetric assay; summary of the method: as §1
Chain of Neutrophil collagenase (P22894 whole entry): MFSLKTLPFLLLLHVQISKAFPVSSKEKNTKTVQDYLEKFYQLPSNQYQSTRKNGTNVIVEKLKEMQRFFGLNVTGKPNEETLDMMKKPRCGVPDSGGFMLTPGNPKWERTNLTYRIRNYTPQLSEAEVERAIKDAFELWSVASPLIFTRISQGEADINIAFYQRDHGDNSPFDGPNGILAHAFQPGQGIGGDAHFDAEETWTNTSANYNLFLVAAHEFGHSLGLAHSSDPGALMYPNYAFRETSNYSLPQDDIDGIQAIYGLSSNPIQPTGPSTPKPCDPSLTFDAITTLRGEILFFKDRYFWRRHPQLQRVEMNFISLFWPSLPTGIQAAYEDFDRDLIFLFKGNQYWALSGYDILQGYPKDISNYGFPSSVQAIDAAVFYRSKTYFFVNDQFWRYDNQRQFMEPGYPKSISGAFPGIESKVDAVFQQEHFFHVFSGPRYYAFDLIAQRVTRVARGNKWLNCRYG

Matrilysin = target: T1, Matrilysin (Homo sapiens, UniProt P09237); assay: Inhibition of MMP7 (unknown origin)-mediated Mca-Pro-Leu-Gly-Leu-Dpa-Ala-Arg-NH2 by fluorimetric assay; summary of the method: as §1
T1 sequence (P09237 whole entry): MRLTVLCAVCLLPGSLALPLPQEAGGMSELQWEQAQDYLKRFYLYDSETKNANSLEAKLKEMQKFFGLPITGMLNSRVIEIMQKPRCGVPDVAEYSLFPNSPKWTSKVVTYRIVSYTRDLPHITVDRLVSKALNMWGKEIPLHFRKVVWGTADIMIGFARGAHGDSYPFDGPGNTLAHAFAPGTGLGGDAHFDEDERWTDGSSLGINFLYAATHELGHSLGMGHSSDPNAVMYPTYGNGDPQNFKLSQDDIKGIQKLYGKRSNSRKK

Interstitial collagenase = target: T2, Interstitial collagenase (Homo sapiens, UniProt P03956); assay: Inhibition of MMP1 (unknown origin)-mediated Mca-Pro-Leu-Gly-Leu-Dpa-Ala-Arg-NH2 by fluorimetric assay; summary of the method: as §1
T2 sequence (P03956 whole entry): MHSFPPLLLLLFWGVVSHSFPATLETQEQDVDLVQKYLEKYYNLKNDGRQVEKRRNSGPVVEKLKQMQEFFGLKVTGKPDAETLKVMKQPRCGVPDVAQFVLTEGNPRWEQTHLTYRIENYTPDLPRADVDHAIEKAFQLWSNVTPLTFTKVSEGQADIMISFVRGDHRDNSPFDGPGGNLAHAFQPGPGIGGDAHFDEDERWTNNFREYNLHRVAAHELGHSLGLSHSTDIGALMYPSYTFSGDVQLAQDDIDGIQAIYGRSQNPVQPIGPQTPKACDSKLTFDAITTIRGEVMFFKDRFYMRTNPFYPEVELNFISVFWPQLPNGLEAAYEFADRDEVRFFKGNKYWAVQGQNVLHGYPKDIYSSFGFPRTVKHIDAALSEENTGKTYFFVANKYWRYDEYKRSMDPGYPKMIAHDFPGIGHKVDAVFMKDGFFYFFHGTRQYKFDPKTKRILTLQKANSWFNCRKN

Chain of Macrophage metalloelastase (P39900 whole entry): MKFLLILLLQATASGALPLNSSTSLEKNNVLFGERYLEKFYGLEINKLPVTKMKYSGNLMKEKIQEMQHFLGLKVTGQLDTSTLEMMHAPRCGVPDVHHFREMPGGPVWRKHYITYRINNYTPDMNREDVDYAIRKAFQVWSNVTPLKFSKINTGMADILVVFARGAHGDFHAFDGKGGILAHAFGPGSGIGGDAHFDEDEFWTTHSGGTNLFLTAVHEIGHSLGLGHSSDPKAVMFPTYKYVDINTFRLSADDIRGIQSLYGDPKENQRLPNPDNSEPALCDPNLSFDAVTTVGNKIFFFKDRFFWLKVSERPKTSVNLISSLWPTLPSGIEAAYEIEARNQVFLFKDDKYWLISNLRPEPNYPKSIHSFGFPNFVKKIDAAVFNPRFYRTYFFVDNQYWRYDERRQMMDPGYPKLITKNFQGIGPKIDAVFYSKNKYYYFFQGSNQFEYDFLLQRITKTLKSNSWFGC

| SMILES | Ki [1] | Ki (Collagenase 3) | Ki (Neutrophil collagenase) | Ki (Matrilysin) | Ki (Interstitial collagenase) |
| --- | --- | --- | --- | --- | --- |
| O=C(O)CNS(=O)(=O)CCc1ccc(Cl)s1 | 272 nM | 323 nM | 364 nM | – | – |
| O=C(CNS(=O)(=O)CCc1ccc2c(c1)OCO2)NO | 15 nM | 35 nM | 20 nM | 18.5 µM | 19.7 µM |
| COc1ccc(CCS(=O)(=O)NCC(=O)NO)cc1 | 10 nM | 12 nM | 14 nM | – | – |
| O=C(CNS(=O)(=O)CCc1ccc(Oc2ccccc2)cc1)NO | 10 nM | 19 nM | 32 nM | – | – |
| O=C(CNS(=O)(=O)CCc1ccccc1)NO | 23 nM | 49 nM | 75 nM | 10.7 µM | 5.7 µM |
| O=C(CNS(=O)(=O)c1ccccc1)NO | 62 nM | 42 nM | 240 nM | 4 µM | 3.4 µM |
| O=C(CNS(=O)(=O)c1ccc(-c2ccccc2)cc1)NO | 2 nM | 2 nM | 9 nM | 5 µM | 0.365 µM |
| O=C(NO)[C@H]1CCCN1S(=O)(=O)CCc1ccccc1 | 16 nM | 14 nM | 43 nM | 7 µM | 1.8 µM |
| O=C(CNS(=O)(=O)CCc1ccc(Cl)s1)NO | 6 nM | 6 nM | 37 nM | – | – |
| O=C(NO)[C@@H]1CCCN1S(=O)(=O)CCc1ccc2c(c1)OCO2 | 5 nM | 10 nM | 13 nM | 6 µM | 7 µM |
| O=C(O)CNS(=O)(=O)CCc1ccc(-c2ccccc2)cc1 | 7 nM | 5 nM | 7 nM | – | – |
| O=C(O)CNS(=O)(=O)c1ccc(-c2ccccc2)cc1 | 18000 nM | – | – | – | 0.365 µM |
| COc1ccc(CCS(=O)(=O)N2CCC[C@H]2C(=O)NO)cc1 | 1 nM | 1 nM | 4 nM | – | – |
| COc1ccc(S(=O)(=O)NCC(=O)NO)cc1 | 20 nM | – | – | 4 µM | – |
| O=C(NO)[C@H]1CCCN1S(=O)(=O)CCc1ccc(Oc2ccccc2)cc1 | 5 nM | 10 nM | 98 nM | – | – |
| O=C(NO)[C@@H]1CCCN1S(=O)(=O)CCc1ccc(Cl)s1 | 9 nM | 3 nM | 6 nM | – | – |
| O=C(NO)C1CCCN1S(=O)(=O)CCc1ccc(-c2ccccc2)cc1 (single isomer, unassigned) | 2 nM | 1 nM | 3 nM | – | – |
| O=C(O)[C@@H]1CCCN1S(=O)(=O)c1ccc(Cl)s1 | 672 nM | 175 nM | 275 nM | – | – |
